Results reported in ChEMBL document CHEMBL1140227, “Histone deacetylase inhibitors through click chemistry” (J Med Chem, 2008).

Legend:
Type in all cases: functional
Melanoma cell = experiment: cells; settings: Homo sapiens
SNB-75 = experiment: Growth inhibition of human SNB75 cells at 10 uM relative to control; settings: values are per cent of control
Procedure, shortened: (§1)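 Single-dose NCI human tumour cell line screen, run by the NIH. Percent inhibition of cell line growth was calculated by comparison with untreated samples.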

NCI-H522 = experiment: Growth inhibition of human NCI-H522 cells at 10 uM relative to control; settings: values are per cent of control
Procedure, shortened: (§2)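 Single-dose preliminary screen in the NCI human cancer cell line panel, run by the NIH. Percent inhibition of cell line growth was calculated by comparison with untreated samples.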

M14 = experiment: Growth inhibition of human M14 cells at 10 uM relative to control; settings: values are per cent of control
Procedure, shortened: as §2

LOX IMVI = experiment: Growth inhibition of human LOXIMVI cells at 10 uM relative to control; settings: values are per cent of control
Procedure, shortened: as §2

[1] = Growth inhibition of human RPMI8266 cells at 10 uM relative to control; settings: values are per cent of control
Procedure, shortened: as §2

ACHN = experiment: Growth inhibition of human ACHN cells at 10 uM relative to control; settings: values are per cent of control
Procedure, shortened: as §2

SK-MEL-2 = experiment: Growth inhibition of human SK-MEL-2 cells at 10 uM relative to control; settings: values are per cent of control
Procedure, shortened: as §2

HCT-116 = experiment: Growth inhibition of human HCT116 cells at 10 uM relative to control; settings: values are per cent of control
Procedure, shortened: as §2

Malme-3M = experiment: Growth inhibition of human MALME-3M cells at 10 uM relative to control; settings: values are per cent of control
Procedure, shortened: as §2

CCRF-CEM = experiment: Growth inhibition of human CCRF-CEM cells at 10 uM relative to control; settings: values are per cent of control
Procedure, shortened: as §2

MOLT-4 = experiment: Growth inhibition of human MOLT4 cells at 10 uM relative to control; settings: values are per cent of control
Procedure, shortened: as §2

BT-549 = experiment: Growth inhibition of human BT549 cells at 10 uM relative to control; settings: values are per cent of control
Procedure, shortened: as §2

U-251 = experiment: Growth inhibition of human U251 cells at 10 uM relative to control; settings: values are per cent of control
Procedure, shortened: as §1

DU-145 = experiment: Growth inhibition of human DU145 cells at 10 uM relative to control; settings: values are per cent of control
Procedure, shortened: as §2

NCI-H460 = experiment: Growth inhibition of human NCI-H460 cells at 10 uM relative to control; settings: values are per cent of control
Procedure, shortened: as §2

MDA-MB-435 = experiment: Growth inhibition of human MDA-MB-435 cells at 10 uM relative to control; settings: values are per cent of control
Procedure, shortened: as §2

HCC 2998 = experiment: Growth inhibition of human HCC2998 cells at 10 uM relative to control; settings: values are per cent of control
Procedure, shortened: as §2

SK-OV-3 = experiment: Growth inhibition of human SKOV3 cells at 10 uM relative to control; settings: values are per cent of control
Procedure, shortened: as §2

SN12C = experiment: Growth inhibition of human SN12C cells at 10 uM relative to control; settings: values are per cent of control
Procedure, shortened: as §2

IGROV-1 = experiment: Growth inhibition of human IGROV1 cells at 10 uM relative to control; settings: values are per cent of control
Procedure, shortened: as §2

PC-3 = experiment: Growth inhibition of human PC3 cells at 10 uM relative to control; settings: values are per cent of control
Procedure, shortened: as §2

cells [2] = settings: Homo sapiens, Cancer cell lines
EKVX = experiment: Growth inhibition of human EKVX cells at 10 uM relative to control; settings: values are per cent of control
Procedure, shortened: as §2

SK-MEL-28 = experiment: Growth inhibition of human SK-MEL-28 cells at 10 uM relative to control; settings: values are per cent of control
Procedure, shortened: as §2

SF-295 = experiment: Growth inhibition of human SF295 cells at 10 uM relative to control; settings: values are per cent of control
Procedure, shortened: as §2

SNB-19 = experiment: Growth inhibition of human SNB19 cells at 10 uM relative to control; settings: values are per cent of control
Procedure, shortened: as §2

UO-31 = experiment: Growth inhibition of human UO31 cells at 10 uM relative to control; settings: values are per cent of control
Procedure, shortened: as §1

A549 = experiment: Growth inhibition of human A549 cells at 10 uM relative to control; settings: values are per cent of control
Procedure, shortened: as §2

SF-539 = experiment: Growth inhibition of human SF539 cells at 10 uM relative to control; settings: values are per cent of control
Procedure, shortened: as §2

HOP-62 = experiment: Growth inhibition of human HOP62 cells at 10 uM relative to control; settings: values are per cent of control
Procedure, shortened: as §2

HT-29 = experiment: Growth inhibition of human HT-29 cells at 10 uM relative to control; settings: values are per cent of control
Procedure, shortened: as §2

HOP-92 = experiment: Growth inhibition of human HOP92 cells at 10 uM relative to control; settings: values are per cent of control
Procedure, shortened: as §2

TK-10 = experiment: Growth inhibition of human TK10 cells at 10 uM relative to control; settings: values are per cent of control
Procedure, shortened: as §1

[3] = Growth inhibition of human Hs 578T cells at 10 uM relative to control; settings: values are per cent of control
Procedure, shortened: as §2

Leukemia cell = experiment: cells; settings: Homo sapiens
cells [4] = settings: Homo sapiens, Cancer cell lines; remark: listed apart in the source
NCI-H322M = experiment: Growth inhibition of human NCI-H322M cells at 10 uM relative to control; settings: values are per cent of control
Procedure, shortened: as §2

NCI/ADR-RES = experiment: Growth inhibition of human NCI/ADR-RES cells at 10 uM relative to control; settings: values are per cent of control
Procedure, shortened: as §2

NCI-H23 = experiment: Growth inhibition of human NCI-H23 cells at 10 uM relative to control; settings: values are per cent of control
Procedure, shortened: as §2

OVCAR-8 = experiment: Growth inhibition of human OVCAR8 cells at 10 uM relative to control; settings: values are per cent of control
Procedure, shortened: as §2

CAKI-1 = experiment: Growth inhibition of human Caki1 cells at 10 uM relative to control; settings: values are per cent of control
Procedure, shortened: as §2

MDA-MB-231 = experiment: Growth inhibition of human MDA-MB-231 cells at 10 uM relative to control; settings: values are per cent of control
Procedure, shortened: as §2

SW-620 = experiment: Growth inhibition of human SW620 cells at 10 uM relative to control; settings: values are per cent of control
Procedure, shortened: as §1

cells [5] = settings: Homo sapiens, Cancer cell lines; remark: listed apart in the source
A498 = experiment: Growth inhibition of human A498 cells at 10 uM relative to control; settings: values are per cent of control
Procedure, shortened: as §2

UACC-257 = experiment: Growth inhibition of human UACC257 cells at 10 uM relative to control; settings: values are per cent of control
Procedure, shortened: as §1

HCT-15 = experiment: Growth inhibition of human HCT15 cells at 10 uM relative to control; settings: values are per cent of control
Procedure, shortened: as §2

MDA-MB-468 = experiment: Growth inhibition of human MDA-MB-468 cells at 10 uM relative to control; settings: values are per cent of control
Procedure, shortened: as §2

OVCAR-4 = experiment: Growth inhibition of human OVCAR4 cells at 10 uM relative to control; settings: values are per cent of control
Procedure, shortened: as §2

NCI-H226 = experiment: Growth inhibition of human NCI-H226 cells at 10 uM relative to control; settings: values are per cent of control
Procedure, shortened: as §2

SF-268 = experiment: Growth inhibition of human SF268 cells at 10 uM relative to control; settings: values are per cent of control
Procedure, shortened: as §2

COLO 205 = experiment: Growth inhibition of human COLO205 cells at 10 uM relative to control; settings: values are per cent of control
Procedure, shortened: as §2

K562 = experiment: Growth inhibition of human K562 cells at 10 uM relative to control; settings: values are per cent of control
Procedure, shortened: as §2

cells [6] = settings: Homo sapiens, Cancer cell lines; remark: listed apart in the source
786-0 = experiment: Growth inhibition of human 786-0 cells at 10 uM relative to control; settings: values are per cent of control
Procedure, shortened: as §2

KM12 = experiment: Growth inhibition of human KM12 cells at 10 uM relative to control; settings: values are per cent of control
Procedure, shortened: as §2

cells [7] = settings: Homo sapiens, Cancer cell lines; remark: listed apart in the source
HL-60(TB) = experiment: Growth inhibition of human HL-60(TB) cells at 10 uM relative to control; settings: read-out: INH
Procedure, shortened: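 Single-dose cell line screen run by the NCI (NIH) in its human cancer cell line panel, which includes the leukemia line HL-60(TB). Percent growth inhibition was calculated by comparison with untreated samples.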

MCF7 = experiment: Growth inhibition of human MCF7 cells at 10 uM relative to control; settings: values are per cent of control
Procedure, shortened: as §2

OVCAR-5 = experiment: Growth inhibition of human OVCAR5 cells at 10 uM relative to control; settings: values are per cent of control
Procedure, shortened: as §2

UACC-62 = experiment: Growth inhibition of human UACC62 cells at 10 uM relative to control; settings: values are per cent of control
Procedure, shortened: as §1

T47D = experiment: Growth inhibition of human T47D cells at 10 uM relative to control; settings: values are per cent of control
Procedure, shortened: as §1

## O=C(/C=C/c1cn(CC(=O)Nc2ccccc2)nn1)NO
Melanoma cell
  inhibition at 10 µM: 69%
SNB-75
  growth, % of control at 10 µM: 88.5%
NCI-H522
  growth, % of control at 10 µM: 41%
M14
  growth, % of control at 10 µM: 60%
LOX IMVI
  growth, % of control at 10 µM: 95.4%
[1]
  growth, % of control at 10 µM: 64.2%
ACHN
  growth, % of control at 10 µM: 113%
SK-MEL-2
  growth, % of control at 10 µM: 51.1%
HCT-116
  growth, % of control at 10 µM: 55.3%
Malme-3M
  growth, % of control at 10 µM: 21.4%
CCRF-CEM
  growth, % of control at 10 µM: 57.1%
MOLT-4
  growth, % of control at 10 µM: 62.2%
BT-549
  growth, % of control at 10 µM: 83.6%
U-251
  growth, % of control at 10 µM: 86.6%
DU-145
  growth, % of control at 10 µM: 87.8%
NCI-H460
  growth, % of control at 10 µM: 86.1%
MDA-MB-435
  growth, % of control at 10 µM: 63.4%
HCC 2998
  growth, % of control at 10 µM: 83.5%
SK-OV-3
  growth, % of control at 10 µM: 79.5%
SN12C
  growth, % of control at 10 µM: 89%
IGROV-1
  growth, % of control at 10 µM: 86.4%
PC-3
  growth, % of control at 10 µM: 79.7%
Cells [2]
  growth percent at 10 µM: 90%
EKVX
  growth, % of control at 10 µM: 70.5%
SK-MEL-28
  growth, % of control at 10 µM: 93.4%
SF-295
  growth, % of control at 10 µM: 81.3%
SNB-19
  growth, % of control at 10 µM: 105%
UO-31
  growth, % of control at 10 µM: 74%
A549
  growth, % of control at 10 µM: 91.2%
SF-539
  growth, % of control at 10 µM: 107%
HOP-62
  growth, % of control at 10 µM: 43.1%
HT-29
  growth, % of control at 10 µM: 51.9%
HOP-92
  growth, % of control at 10 µM: 67.8%
TK-10
  growth, % of control at 10 µM: 101%
[3]
  growth, % of control at 10 µM: 84.2%
Leukemia cell
  inhibition at 10 µM: 84%
Cells [4]
  inhibition at 10 µM: 74%
NCI-H322M
  growth, % of control at 10 µM: 41.8%
NCI/ADR-RES
  growth, % of control at 10 µM: 13.4%
NCI-H23
  growth, % of control at 10 µM: 82.8%
OVCAR-8
  growth, % of control at 10 µM: 51.9%
CAKI-1
  growth, % of control at 10 µM: 81.7%
MDA-MB-231
  growth, % of control at 10 µM: 104%
SW-620
  growth, % of control at 10 µM: 91.5%
Cells [5]
  inhibition at 10 µM: 89%
A498
  growth, % of control at 10 µM: 105%
UACC-257
  growth, % of control at 10 µM: 54.4%
HCT-15
  growth, % of control at 10 µM: 105%
MDA-MB-468
  growth, % of control at 10 µM: 64.2%
OVCAR-4
  growth, % of control at 10 µM: 83.7%
NCI-H226
  growth, % of control at 10 µM: 94.1%
SF-268
  growth, % of control at 10 µM: 66.8%
COLO 205
  growth, % of control at 10 µM: 117%
K562
  growth, % of control at 10 µM: 86%
Cells [6]
  inhibition at 10 µM: 68%
786-0
  growth, % of control at 10 µM: 69.5%
KM12
  growth, % of control at 10 µM: 76%
Cells [7]
  growth percent at 10 µM: 71%
HL-60(TB)
  growth, % of control at 10 µM: 153%
MCF7
  growth, % of control at 10 µM: 95.8%
OVCAR-5
  growth, % of control at 10 µM: 79%
UACC-62
  growth, % of control at 10 µM: 70.8%
T47D
  growth, % of control at 10 µM: 56.6%
